{"source": "paper PMC7615481", "about": "(The Journal of biological chemistry, 2023)", "key": {"mouse GC-C [1]": {"target": "T1, mouse GC-C (Mus musculus, UniProt Q3UWA6)", "T1 sequence (Q3UWA6 20-1072)": "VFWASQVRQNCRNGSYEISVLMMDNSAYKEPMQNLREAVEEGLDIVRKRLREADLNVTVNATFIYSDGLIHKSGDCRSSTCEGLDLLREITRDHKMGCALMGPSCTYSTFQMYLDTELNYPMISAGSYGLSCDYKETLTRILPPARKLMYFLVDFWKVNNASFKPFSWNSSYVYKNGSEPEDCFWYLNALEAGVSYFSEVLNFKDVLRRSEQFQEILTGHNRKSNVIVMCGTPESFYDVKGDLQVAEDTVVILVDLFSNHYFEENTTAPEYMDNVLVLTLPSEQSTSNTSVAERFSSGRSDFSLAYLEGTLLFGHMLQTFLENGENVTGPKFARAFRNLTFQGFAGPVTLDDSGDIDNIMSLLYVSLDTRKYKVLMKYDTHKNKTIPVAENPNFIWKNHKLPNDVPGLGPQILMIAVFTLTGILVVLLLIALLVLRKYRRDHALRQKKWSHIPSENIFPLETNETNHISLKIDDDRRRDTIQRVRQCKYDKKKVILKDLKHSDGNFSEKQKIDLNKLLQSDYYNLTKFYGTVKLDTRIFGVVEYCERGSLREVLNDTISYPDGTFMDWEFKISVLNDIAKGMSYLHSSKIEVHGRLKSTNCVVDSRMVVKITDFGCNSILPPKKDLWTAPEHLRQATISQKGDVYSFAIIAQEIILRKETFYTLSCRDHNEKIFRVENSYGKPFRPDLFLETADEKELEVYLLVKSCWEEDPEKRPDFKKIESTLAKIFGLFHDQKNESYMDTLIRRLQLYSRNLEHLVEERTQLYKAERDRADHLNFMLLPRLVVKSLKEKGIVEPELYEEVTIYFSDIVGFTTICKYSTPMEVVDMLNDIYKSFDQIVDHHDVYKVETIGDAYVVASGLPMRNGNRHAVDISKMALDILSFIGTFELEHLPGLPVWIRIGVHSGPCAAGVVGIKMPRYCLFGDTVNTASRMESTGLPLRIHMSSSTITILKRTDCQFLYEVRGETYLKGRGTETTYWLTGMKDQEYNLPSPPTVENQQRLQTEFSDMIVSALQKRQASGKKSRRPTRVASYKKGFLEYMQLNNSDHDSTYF", "test": "In vitro GC assay, MgGTP as substrate, with or without Lubrol, mGC-C", "assay_type": "biochemical", "conditions": "1 mM MgGTP, Fig. 4A"}, "GC-CK516A [2]": {"system": "GC-CK516A", "conditions": "Mg2+; ref [25]; cited from earlier work"}, "GC-C": {"system": "GC-C", "conditions": "in vitro; ref [38]; cited from earlier work"}, "human GC-C [3]": {"target": "T2, human GC-C (Homo sapiens, UniProt P25092)", "T2 sequence (P25092 24-1073)": "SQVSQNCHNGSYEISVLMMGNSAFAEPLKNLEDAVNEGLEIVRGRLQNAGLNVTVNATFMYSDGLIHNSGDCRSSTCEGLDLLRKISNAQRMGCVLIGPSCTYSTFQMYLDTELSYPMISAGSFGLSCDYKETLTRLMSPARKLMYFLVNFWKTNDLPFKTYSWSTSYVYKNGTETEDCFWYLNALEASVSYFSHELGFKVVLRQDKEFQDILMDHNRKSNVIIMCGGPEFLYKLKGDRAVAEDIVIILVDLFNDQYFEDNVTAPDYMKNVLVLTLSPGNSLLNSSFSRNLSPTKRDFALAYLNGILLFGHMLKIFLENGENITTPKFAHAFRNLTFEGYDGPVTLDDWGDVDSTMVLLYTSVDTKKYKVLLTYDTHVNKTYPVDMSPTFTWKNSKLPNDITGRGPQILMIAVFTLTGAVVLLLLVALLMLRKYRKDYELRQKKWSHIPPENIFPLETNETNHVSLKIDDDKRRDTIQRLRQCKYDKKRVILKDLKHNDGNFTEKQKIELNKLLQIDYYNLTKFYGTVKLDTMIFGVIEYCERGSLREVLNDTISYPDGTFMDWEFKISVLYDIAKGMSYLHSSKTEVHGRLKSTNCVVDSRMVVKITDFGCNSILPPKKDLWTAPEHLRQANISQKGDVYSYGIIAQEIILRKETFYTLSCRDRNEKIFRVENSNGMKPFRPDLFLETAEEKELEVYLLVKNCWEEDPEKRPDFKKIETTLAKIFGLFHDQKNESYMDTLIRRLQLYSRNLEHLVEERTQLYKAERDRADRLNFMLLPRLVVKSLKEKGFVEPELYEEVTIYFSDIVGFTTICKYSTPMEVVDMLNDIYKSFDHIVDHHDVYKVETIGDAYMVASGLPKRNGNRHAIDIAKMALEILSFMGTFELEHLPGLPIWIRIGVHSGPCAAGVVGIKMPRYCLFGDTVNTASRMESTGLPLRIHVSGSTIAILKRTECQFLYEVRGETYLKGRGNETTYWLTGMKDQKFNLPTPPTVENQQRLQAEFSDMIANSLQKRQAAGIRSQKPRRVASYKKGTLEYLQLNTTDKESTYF", "conditions": "Mn2+ as metal ion; ref [25]; cited from earlier work"}, "human GC-C [4]": {"target": "T2, human GC-C", "test": "In vitro GC assay, MnGTP as substrate, hGC-C", "assay_type": "biochemical", "conditions": "1 mM MnATP, 1 mM MnGTP; Fig. 4B"}, "mhCYC chimeric GC-C": {"system": "mhCYC chimeric GC-C", "test": "In vitro GC assay, MgGTP as substrate, Lubrol-stimulated, mhCYC", "assay_type": "biochemical", "conditions": "1 mM MgATP, 1 mM MgGTP, 0.1% Lubrol-PX; Fig. 4A"}, "hmCYC chimeric GC-C [5]": {"system": "hmCYC chimeric GC-C", "test": "In vitro GC assay, MnGTP as substrate, hmCYC", "assay_type": "biochemical", "conditions": "1 mM MnATP, 1 mM MnGTP; Fig. 4B"}, "hmCYC chimeric GC-C [6]": {"system": "hmCYC chimeric GC-C", "test": "In vitro GC assay, MgGTP as substrate, Lubrol-stimulated, hmCYC", "assay_type": "biochemical", "conditions": "1 mM MgATP, 1 mM MgGTP, 0.1% Lubrol-PX; Fig. 4A"}, "GC-CK516A [7]": {"system": "GC-CK516A", "conditions": "ref [25]; cited from earlier work"}, "[8]": {"system": "chimeric receptor harboring the mouse KHD", "assay_type": "biochemical", "conditions": "0.1% Lubrol-PX, MgGTP"}, "mouse GC-C [9]": {"target": "T1, mouse GC-C", "test": "In vitro GC assay, MnGTP as substrate, mGC-C", "assay_type": "biochemical", "conditions": "1 mM MnATP, 1 mM MnGTP; Fig. 4B"}, "hGC-C": {"system": "hGC-C", "conditions": "Mg2+ as metal ion cofactor, ref [25]; cited from earlier work"}, "WT or GCD chimeric GC-C": {"system": "WT or GCD chimeric GC-C", "assay_type": "binding", "conditions": "monolayers of HEK293E; Fig. 3E"}, "[10]": {"system": "mhICD chimeric GC-C receptor", "assay_type": "binding", "conditions": "words; Fig. 2H lower panel"}, "mouse GC-C variant 2 [11]": {"system": "mouse GC-C variant 2", "test": "Radiolabeled ST binding to monolayers, mouse GC-C variant 2", "conditions": "monolayer HEK293E, Fig. 1E, three experiments"}, "mouse GC-C variant 2 [12]": {"system": "mouse GC-C variant 2", "test": "Ligand-stimulated cGMP production in HEK293E cells, mouse GC-C variant 2", "assay_type": "cell-based", "conditions": "10^−6 M ST, RIA, Fig. 1D", "how_it_was_run": "(§1)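 HEK293E cells expressing the mouse GC-C variant were preincubated for 30 min at 37 °C in a humidified CO₂ incubator in DMEM-HG with serum, antibiotics and 500 μM IBMX. They were then exposed to medium alone or 10⁻⁶ M ST for 30 min. Monolayers were lysed in 0.1 N HCl, and cGMP was measured by RIA and normalized to cell-surface receptor amount. Representative of three independent experiments.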"}, "mice lacking GC-C": {"system": "mice lacking GC-C", "conditions": "ref [12]; cited from earlier work"}, "human GC-C [13]": {"target": "T2, human GC-C", "conditions": "ref [21]; cited from earlier work"}, "mouse GC-C [14]": {"target": "T1, mouse GC-C", "assay_type": "cell-based"}, "hmCYC chimeric GC-C [15]": {"system": "hmCYC chimeric GC-C", "assay_type": "cell-based"}, "mice": {"system": "mice", "conditions": "mouse, in vivo; cited from earlier work"}, "mouse GC-C variant 1": {"system": "mouse GC-C variant 1", "test": "Ligand-stimulated cGMP production in HEK293E cells, mouse GC-C variant 1", "assay_type": "cell-based", "conditions": "10^−6 M ST, RIA, Fig. 1D", "how_it_was_run": "as §1"}}, "note": "“Also recorded” adds a separate entry of the source. Positions of bridges follow the written chain, without caps; N, C: chain ends. Residues, ends and D or L forms follow the SMILES beside them."}
{"molecule": "Nc1ncnc2c1ncn2[C@@H]1O[C@H](COP(=O)(O)OP(=O)(O)OP(=O)(O)O)[C@@H](O)[C@H]1O", "note": "[ATP]", "values": [{"measurement": "ATP-mediated inhibition of Lubrol-stimulated GC activity, mGC-C", "setting": "mouse GC-C [1]; 1 mM MgATP, 0.1% Lubrol-PX", "result": "lost and no allosteric inhibition of guanylyl cyclase activity and no inhibition of detergent-mediated activity by ATP"}, {"measurement": "ATP inhibition of Lubrol-stimulated GC activity, GC-CK516A", "setting": "GC-CK516A [2]", "result": "inhibition is lost"}, {"measurement": "ATP inhibition of MnGTP-mediated and detergent-mediated GC activity", "setting": "GC-C", "result": "inhibit in vitro MnGTP-mediated and detergent-mediated GC activity"}, {"measurement": "ATP inhibition of GC activity with Mn2+", "setting": "human GC-C [3]", "result": "inhibits GC activity when Mn^2+ is the metal ion used in assays"}, {"measurement": "ATP-mediated inhibition of GC activity with MnGTP, hGC-C", "setting": "human GC-C [4]", "result": "remained"}, {"measurement": "ATP-mediated inhibition of Lubrol-stimulated GC activity, mhCYC", "setting": "mhCYC chimeric GC-C", "result": "lost"}, {"measurement": "ATP-mediated inhibition of MnGTP-mediated activity, hmCYC", "setting": "hmCYC chimeric GC-C [5]", "result": "displayed ATP-mediated inhibition of MnGTP-mediated activity"}, {"measurement": "ATP-mediated inhibition of Lubrol-stimulated GC activity, hmCYC", "setting": "hmCYC chimeric GC-C [6]", "result": "retained"}, {"measurement": "ATP inhibition of GC activity with Mn2+, GC-CK516A", "setting": "GC-CK516A [7]", "result": "inhibition is also seen"}, {"measurement": "ATP inhibition of detergent-mediated activity, chimeric receptor harboring the mouse KHD", "setting": "[8]", "result": "no inhibition of detergent-mediated activity by ATP"}, {"measurement": "ATP-mediated inhibition of GC activity with MnGTP, mGC-C", "setting": "mouse GC-C [9]", "result": "remained; also recorded: displayed ATP-mediated inhibition of MnGTP-mediated activity"}, {"measurement": "ATP inhibition of Lubrol-stimulated GC activity", "setting": "hGC-C", "result": "inhibits Lubrol-stimulated GC activity"}]}
{"molecule": "CC(C)C[C@@H]1NC(=O)[C@H](CCC(=O)O)NC(=O)[C@@H]2CSSC[C@@H]3NC(=O)[C@H](C)NC(=O)[C@@H]4CCCN4C(=O)[C@H](CC(N)=O)NC(=O)[C@H](CSSC[C@H](NC(=O)[C@H](Cc4ccc(O)cc4)NC(=O)[C@H](CC(N)=O)NC(=O)[C@H](CO)NC(=O)[C@H](CO)NC(=O)[C@@H](N)CC(N)=O)C(=O)N2)NC(=O)[C@H](CSSC[C@@H](C(=O)N[C@@H](Cc2ccc(O)cc2)C(=O)O)NC(=O)CNC(=O)[C@H]([C@@H](C)O)NC3=O)NC1=O", "note": "[ST] (H-NSSNYCCELCCNPACTGCY-OH; disulfide 6-11, 7-15, 10-18; N-terminus and C-terminus assumed)", "values": [{"measurement": "binding to ST of GCD chimeric receptors", "setting": "WT or GCD chimeric GC-C", "result": "determined by the ECD"}, {"measurement": "affinity to the ST peptide of the mhICD chimera", "setting": "[10]", "result": "reduced affinity to the ST peptide"}, {"measurement": "ligand binding ability of variant 2", "setting": "mouse GC-C variant 2 [11]", "result": "marked reduction in the ligand binding ability"}, {"measurement": "cGMP levels on ST treatment, variant 2", "setting": "mouse GC-C variant 2 [12]", "result": "remained unchanged"}, {"measurement": "ST-induced fluid accumulation in mice lacking GC-C", "setting": "mice lacking GC-C", "result": "resistant to ST-induced fluid accumulation"}, {"measurement": "affinity of plasma membrane- and endoplasmic reticulum–associated hGC-C for ST", "setting": "human GC-C [13]", "result": "comparable affinities"}, {"measurement": "accumulation of cGMP at saturating ST, mGC-C", "setting": "mouse GC-C [14]", "result": "much reduced in comparison with cells expressing hGC-C"}, {"measurement": "intracellular cGMP accumulation, mGC-C lower than hGC-C", "setting": "mouse GC-C [14]", "result": "~ 10 fold"}, {"measurement": "cGMP accumulation, hmCYC versus hGC-C", "setting": "hmCYC chimeric GC-C [15]", "result": "log order reduction in cGMP accumulation when compared to hGC-C"}, {"measurement": "accumulation of fluid in the gut of mice on ST treatment", "setting": "mice", "result": "leads to the accumulation of fluid in the gut"}, {"measurement": "cGMP levels on ST treatment, variant 1", "setting": "mouse GC-C variant 1", "result": "significant increase in cGMP levels"}]}
{"molecule": "MgGTP", "values": [{"measurement": "GC activity of mGC-C in the presence of MgGTP", "setting": "mouse GC-C [1]; 4 mM free MgCl2, 37 °C 10 min, words", "result": "lower than that of hGC-C"}]}
